Most compounds without a hit are left out; they make up all but 3.8% or so of the library.
SDO1 yeast rescue: growth rescue of sdo1-depleted yeast, primary screen, S. cerevisiae, bone marrow failure model. S. cerevisiae sdo1-depleted JHY4D growth rescue, OD600 30 h; active compounds read high; pdr5 snq2 efflux-pump mutant strain. z-score at 10 µM. 0.21% of 140,000 active;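 active means z-score above 3 at both the 24 hr and the 30 hr optical density reads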;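 further: z-score against mean and SD of all compound wells on the same plate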
Yeast lifespan up: compounds extending yeast replicative lifespan, primary screen, S. cerevisiae, OD615; S. cerevisiae growth with nicotinamide; deaD strain in restrictive glucose medium; inhibition of the nicotinamide effect, % at 10 µM; 0.68% of 130,000 active; AID 775, 2007;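 active means inhibition above a set limit, placed 3 SD over the median of all compounds, cut at about 26% in these data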;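 further: 0% = nicotinamide-treated wells and 100% = cells grown without nicotinamide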
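Measured by: optical density (absorbance) at 615 nm; System: modified budding yeast, DeaD strain; Medium: restrictive CSMM-D dextrose medium; Timing: 4 h preincubation then 48 h treatment at 30 °C.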
Yeast growth inh: growth inhibitors of yeast BB579 in restrictive medium, primary screen, yeast lifespan-shortening project, S. cerevisiae; OD615, 48 h; inhibition, % at 10 µM; 0.51% of 140,000 active;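 active means inhibition above a set limit, 3 SD over the mean compound inhibition, cut at about 44% in these data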
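Test system: DeaD yeast strain BB579 / Buffer or medium: restrictive glucose-based CSMM-D medium / Doses: single 10 µM dose / Schedule: 4 h cell preincubation, 48 h compound exposure, 30 °C humidified / Technique: culture absorbance at 615 nm / Controls: amphotericin B positive control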
RAM inhibit: inhibitors of the yeast RAM network, primary screen, dse1pr::URA3 reporter, 5-FOA selection; S. cerevisiae dse1pr::URA3 reporter, 5-FOA growth OD615, 2 d; analog-sensitive cbk1-as2 kinase mutant strain; inhibition, % at 50 µM; 1.8% of 190,000 active;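 active means inhibition above a set limit, 3 SD over mean compound inhibition, cut at about 8.4% in these data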;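 further: 0% = DMSO-only wells with no growth and 100% = 10 µM 1-NA-PP1 full growth; inhibition rescues growth on 5-FOA so higher OD means more RAM inhibition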
Measles CPE: compounds protecting cells from measles virus cytopathic effect, primary screen, measles RdRp inhibitor project, single point, MLSMR library, absorbance. Measles virus-infected cells, CPE protection. protection (pct of control), % at 4 µM. 1.5% of 140,000 active; in the data active means protection mostly above about 24%, no sharp cut-off; inactive means mostly below about 26%
Starred values were filed as active, the others as inactive.

O=c1c(=O)n(O)c2ccccc2n1O was read as SDO1 yeast rescue 0.83, Yeast lifespan up -1.0, Yeast growth inh -75.0, RAM inhibit 0.5 and Measles CPE 10.2.
`CN(Cc1nc(-c2cccs2)no1)CC1(N2CCOCC2)CCCCC1` gave RAM inhibit 1.0.
For O=C(CSc1nc2cc(Cl)ccc2s1)c1cc2ccccc2o1 the results were SDO1 yeast rescue -0.01, Yeast lifespan up -3.4, Yeast growth inh -6.3, RAM inhibit 9.4* and Measles CPE 26.2.
Cc1ccc(C(=O)NNC(=S)NC(=O)c2ccc(Cl)cc2Cl)cc1 was read as SDO1 yeast rescue 0.56, Yeast lifespan up 31.3*, Yeast growth inh -17.8, RAM inhibit 3.5 and Measles CPE 4.7.
For O=C(NC(=S)Nc1ccccc1)c1ccc(-c2ccccc2)cc1 the results were SDO1 yeast rescue -1.35, Yeast lifespan up 8.0, Yeast growth inh -17.2, RAM inhibit 9.4* and Measles CPE 6.0.
`CCN1/C(=C/c2ccc3cccc(C)c3[n+]2CC)Sc2ccccc21` gave SDO1 yeast rescue -3.14, Yeast lifespan up -13.2, Yeast growth inh 95.9*, RAM inhibit 1.0 and Measles CPE 5.6.
For O=c1cc(O)c2ccccc2n1Cc1ccccc1F the results were RAM inhibit -0.4.
`COC(=O)c1ccccc1NC(=S)NC(=O)c1cccc2ccccc12` gave SDO1 yeast rescue -1.17, Yeast lifespan up -5.0, Yeast growth inh -34.0, RAM inhibit 6.7 and Measles CPE 58.5*.
Screening O=C(O)CSc1nnc(-c2ccccc2)o1 returned SDO1 yeast rescue 0.73, Yeast lifespan up -19.2, Yeast growth inh -17.2, RAM inhibit 1.1 and Measles CPE 33.2*.
For CCC(C)(C)c1ccc(OCCCC[n+]2cccc(C)c2)c(C(C)(C)CC)c1 the results were RAM inhibit -2.4.
`CC(C)c1ccc(OCC(=O)NC(=S)Nc2ccc3c4c(cccc24)CC3)cc1` gave SDO1 yeast rescue -1.14, Yeast lifespan up -14.5, Yeast growth inh -34.8, RAM inhibit 9.1* and Measles CPE 11.5.
For Cc1ccc(C(=O)NCC(=O)OCC(=O)Nc2cc(C)c(C)cc2[N+](=O)[O-])cc1 the results were SDO1 yeast rescue -0.42, Yeast lifespan up -4.9, Yeast growth inh -11.6, RAM inhibit 1.9 and Measles CPE 12.9.
COc1ccc(NS(=O)(=O)c2cc(NC(=O)c3cc(=O)c4ccccc4o3)ccc2OC)cc1 was read as RAM inhibit 9.6*.
Screening CCOC(=O)c1c(N)sc(C(=O)OC)c1C returned RAM inhibit -0.8.
For CCN(CC)S(=O)(=O)c1cc(NC(=O)COC(=O)c2sc3ccccc3c2Cl)ccc1C the results were SDO1 yeast rescue -0.19, Yeast lifespan up -2.1, Yeast growth inh -6.2, RAM inhibit 3.7 and Measles CPE 5.0.
Cc1ccc(CC(=O)N2CCN(c3cccc(C(F)(F)F)c3)CC2)cc1 was read as SDO1 yeast rescue -0.82, Yeast lifespan up -14.6, Yeast growth inh -29.2, RAM inhibit 3.9 and Measles CPE 7.5.
For COC(=O)c1cc(=O)n(-c2ccccc2)c(=Nc2ccccc2)s1 the results were SDO1 yeast rescue -1.78, Yeast lifespan up 32.9*, Yeast growth inh -32.0, RAM inhibit -0.9 and Measles CPE 13.3.
Screening CN(CCOc1ccc(-c2ccn(S(=O)(=O)c3cccc4ccccc34)n2)cc1)c1ccccn1 returned SDO1 yeast rescue 0.15, Yeast lifespan up -2.6, Yeast growth inh 19.6, RAM inhibit -0.1 and Measles CPE 44.4*.
Cc1cccc(Nc2c([N+](=O)[O-])cc(C(=O)N3CC(=O)Nc4ccccc43)cc2[N+](=O)[O-])c1 was read as RAM inhibit 9.5*.
O=C(CSCc1ccc(Cl)cc1)Nc1ccc(S(=O)(=O)N2CCCCCC2)cc1 was read as SDO1 yeast rescue -0.41, Yeast lifespan up -1.7, Yeast growth inh 20.0, RAM inhibit 0.1 and Measles CPE 4.9.
For CCCn1c(C)cc(C(=O)CSc2nc3ccccc3c(=O)n2Cc2ccco2)c1C the results were SDO1 yeast rescue -0.85, Yeast lifespan up -3.4, Yeast growth inh -17.1, RAM inhibit 9.3* and Measles CPE 6.1.
`O=[N+]([O-])c1cccc(/C=N/n2cnnc2)c1O` gave SDO1 yeast rescue 0.52, Yeast lifespan up -9.1, Yeast growth inh 75.6*, RAM inhibit -1.3 and Measles CPE 3.7.
`CCCC(=O)Nc1cc(C(F)(F)F)ccc1N1CCOCC1` gave RAM inhibit 0.6.
CCOc1ccc(NC(=S)NN(C)C(=S)Nc2ccc(OCC)cc2)cc1 was read as SDO1 yeast rescue -0.13, Yeast lifespan up -1.1, Yeast growth inh -62.2, RAM inhibit 4.4 and Measles CPE 2.2.
O=C(CN(Cc1ccccc1)S(=O)(=O)c1ccccc1)N1CCOCC1 was read as SDO1 yeast rescue 0.09, Yeast lifespan up -6.3, Yeast growth inh 10.9, RAM inhibit 0.9 and Measles CPE 38.1*.
O=C(COC(=O)c1cc(-c2ccccc2)nc2ccccc12)NCC1CCCO1 (centres undefined) was read as RAM inhibit 1.0.
Screening COc1ccc(Nc2sc(C(=O)Nc3cccc(Cl)c3)c(N)c2C(=O)Nc2ccccc2OC)cc1 returned SDO1 yeast rescue -0.96, Yeast lifespan up 1.3, Yeast growth inh -23.1, RAM inhibit 9.7* and Measles CPE 16.1.
`N#Cc1nc(COc2ccccc2)oc1N1CCOCC1` gave SDO1 yeast rescue 0.98, Yeast lifespan up -6.9, Yeast growth inh -25.1, RAM inhibit 1.0 and Measles CPE 3.9.
`O=C(COc1ccc(Br)cc1Br)NC1CCCC1` gave RAM inhibit 0.2.
`O=C(COc1ccccc1)NNC(=S)NC(=O)c1ccc(Cl)cc1Cl` gave SDO1 yeast rescue -1.45, Yeast growth inh 88.3*, RAM inhibit 0.4 and Measles CPE 3.8.
COC(=O)c1cnn2c1C(=O)N(Cc1cccs1)CC2 was read as RAM inhibit 1.1.
Screening COC(=O)C1=C(C(=O)OC)SC(=C2C(=S)C(C)(C)N(C(=O)C(C)C)c3ccccc32)S1 returned SDO1 yeast rescue -1.69, Yeast lifespan up 34.8*, Yeast growth inh -24.1, RAM inhibit 6.6 and Measles CPE 1.5.
O=c1c2cc(N3CCOCC3)ccc2[nH]c(=S)n1Cc1ccccn1 was read as SDO1 yeast rescue 0.84, Yeast lifespan up -0.2, Yeast growth inh -5.4, RAM inhibit 2.0 and Measles CPE 22.6.
O=C(O)c1ccc(NS(=O)(=O)c2cc(Cl)ccc2Cl)cc1O was read as SDO1 yeast rescue 0.99, Yeast lifespan up -20.2, Yeast growth inh -54.3, RAM inhibit 1.7 and Measles CPE 0.9.
